ChEMBL document CHEMBL1144102, “New cytotoxic polyacetylenes from the marine sponge Petrosia” (1999)
Converted amounts (≈) assume the structure as drawn.

Experiments:
Format in all cases: functional
A549 = assay: Cytotoxicity against human A549 cells by MTT assay; conditions: read-out: ED50 (the source's name)
Simian virus 40 [1] = assay: Antiviral activity against SV40 virus assessed as inhibition of DNA replication at 500 uM; conditions: Betapolyomavirus macacae
Outline: (§1)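 Cell-free SV40 origin DNA replication: mixtures contained 40 mM creatine phosphate-di-Tris (pH 7.7), creatine kinase, 7 mM MgCl2, 0.5 mM DTT, 4 mM ATP, 200 µM UTP/GTP/CTP, 100 µM dATP/dGTP/dCTP, 25 µM [3H]dTTP, SV40 T-Ag, SV40 origin plasmid (pUC) and replication proteins. Incubated 90 min at 37 °C, then acid-insoluble radioactivity counted.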

HCT-15 = assay: Cytotoxicity against human HCT-15 cells by MTT assay; conditions: read-out: ED50 (the source's name)
Simian virus 40 [2] = assay: Antiviral activity against SV40 virus assessed as inhibition of DNA replication at 250 uM; conditions: Betapolyomavirus macacae; outline: as §1
SK-OV-3 = assay: Cytotoxicity against human SKOV3 cells by MTT assay; conditions: read-out: ED50 (the source's name)
SK-MEL-2 = assay: Cytotoxicity against human SK-MEL-2 cells by MTT assay; conditions: read-out: ED50 (the source's name)
XF498 = assay: Cytotoxicity against human XF498 cells by MTT assay; conditions: read-out: ED50 (the source's name)
Simian virus 40 [3] = assay: Antiviral activity against SV40 virus assessed as inhibition of DNA replication at 125 uM; conditions: Betapolyomavirus macacae; outline: as §1

| Structure (SMILES) | EC50 (A549) | inhibition at 500 µM (Simian virus 40 [1]) | EC50 (HCT-15) | inhibition at 250 µM (Simian virus 40 [2]) | EC50 (SK-OV-3) | EC50 (SK-MEL-2) | EC50 (XF498) | inhibition at 125 µM (Simian virus 40 [3]) |
| --- | --- | --- | --- | --- | --- | --- | --- | --- |
| C#C/C=C\CCCCCCCCCCCCC/C=C\CCCC/C=C\CCCCC#C[C@@H](O)C#CCCCCCC/C=C/[C@H](O)C#C [NOR-3S,14S-PETROCORTYNE A] | 7.3 µg/mL (≈ 11.4 µM) | 70% | 3.5 µg/mL (≈ 5.46 µM) | 47% | 4.4 µg/mL (≈ 6.86 µM) | 3.8 µg/mL (≈ 5.93 µM) | 6.1 µg/mL (≈ 9.52 µM) | 12% |
| C#C/C=C\CCCCCCCCCCCCC/C=C/C(=O)CCCC/C=C\CCCCC#C[C@@H](O)C#CCCCCCC/C=C/[C@H](O)C#C [PETROTETRAYNDIOL C] | > 10 µg/mL | 81% | 5.7 µg/mL (≈ 8.52 µM) | 46% | 4.2 µg/mL (≈ 6.28 µM) | 4.1 µg/mL (≈ 6.13 µM) | 12.7 µg/mL (≈ 19 µM) | 45% |
